# Measured values: article PMC8177775 (Cancer Science, 2021)
# Several values for one entry are separate records, joined by “and”; a condition that tells them apart may be missing. Equal entries are not always repeated. Entries after “also recorded” stand apart in the source; their conditions may differ. Where two headings read alike, the source gives them in different places.
# How the values were obtained:
# [1] = Plasma pharmacokinetics of milademetan; assay type: in vivo, human; details: for AUC: AUCtau
# [2] = system: advanced solid tumors or lymphomas; details: cited from earlier work
# [3] = system: solid tumors; assay: Efficacy assessment by RECIST version 1.1; assay type: in vivo, human
# In short: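 Adults with relapsed or refractory solid tumors took oral test compound (tosylate salt) QD on days 1–21 of 28-day cycles at 60, 90 or 120 mg. Response was assessed by RECIST 1.1 using CT and MRI every 8 weeks through cycle 8, then every 12 weeks. Minimum SD duration was 8 weeks after first dose. Summaries were descriptive over patients with efficacy data.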
# [4] = Day 21 of cycle 1, Cohort 2 (90 mg/d) (n = 9), oral QD, mean (SD)
# [5] = human, plasma, po, 60 mg/d, Day 1 of cycle 1, Cohort 1 (60 mg/d) (n = 3), oral QD, mean (SD)
# [6] = human, plasma, po, 60 mg/d, Day 21 of cycle 1, Cohort 1 (60 mg/d) (n = 2), oral QD, mean (SD)
# [7] = human, plasma, po, 90 mg/d, Day 1 of cycle 1, Cohort 2 (90 mg/d) (n = 11), oral QD, mean (SD)
compound,measurement,setting,value
"CC1(C)CCC2(CC1)N[C@@H](C(=O)N[C@@H]1CC[C@@H](C(N)=O)OC1)[C@H](c1ccnc(Cl)c1F)[C@]21C(=O)Nc2cc(Cl)ccc21 [milademetan, Milademetan]",Plasma concentration versus dose,[1]; 60 to 120 mg QD,increased in a dose‐dependent manner; also recorded: dose‐dependent increase
same,Ctrough,"[1]; Day 21 of cycle 1, Cohort 1 (60 mg/d) (n = 2), oral QD, mean (SD)",192 (29.7) ng/mL
same,Accumulation rate,[1]; [4],1.65 (0.440)
same,Ctrough,[1]; [4],389 (234) ng/mL
same,Ctrough,"[1]; Day 21 of cycle 1, Cohort 3 (120 mg/d) (n = 1), oral QD, SD not calculated",552 (NC) ng/mL
same,PK linearity,[1]; dose range of 60 to 120 mg/day,linear PK
same,half-life,"[1]; human, plasma, oral, Mean t1/2, day 1, across 60- to 120-mg cohorts",15.1 to 17.9 h
same,half-life,"[1]; human, plasma, oral, Mean t1/2, day 21, across 60- to 120-mg cohorts",18.1 to 26.1 h
same,Tmax,"[1]; human, plasma, oral, Median Tmax, all cohorts",~3 h
same,AUC(0-inf),"[1]; human, plasma, po, 60 mg/d",6320 ng·h/mL
same,AUC,[1]; [5],4250 ng·h/mL
same,AUC,[1]; [6],7390 ng·h/mL
same,Cmax,[1]; [5],429 ng/mL
same,Cmax,[1]; [6],625 ng/mL
same,Tmax,"[1]; human, plasma, po, 60 mg/d, Tmax, Day 1 of cycle 1, Cohort 1 (60 mg/d) (n = 3), oral QD, median (minimum, maximum)",3 h
same,Tmax,"[1]; human, plasma, po, 60 mg/d, Tmax, Day 21 of cycle 1, Cohort 1 (60 mg/d) (n = 2), oral QD, median (minimum, maximum)",2.48 h
same,half-life,"[1]; human, plasma, po, 60 mg/d, t1/2, Day 1 of cycle 1, Cohort 1 (60 mg/d) (n = 3), oral QD, mean (SD)",15.1 h
same,half-life,"[1]; human, plasma, po, 60 mg/d, t1/2, Day 21 of cycle 1, Cohort 1 (60 mg/d) (n = 2), oral QD, mean (SD)",18.1 h
same,AUC,[1]; [7],8380 ng·h/mL
same,Cmax,[1]; [7],692 ng/mL
same,Cmax,"[1]; human, plasma, po, 90 mg/d, Day 21 of cycle 1, Cohort 2 (90 mg/d) (n = 9), oral QD, mean (SD)",995 ng/mL
same,Tmax,"[1]; human, plasma, po, 90 mg/d, Tmax, Day 1 of cycle 1, Cohort 2 (90 mg/d) (n = 11), oral QD, median (minimum, maximum)",3 h
same,Tmax,"[1]; human, plasma, po, 90 mg/d, Tmax, Day 21 of cycle 1, Cohort 2 (90 mg/d) (n = 9), oral QD, median (minimum, maximum)",3.02 h
same,half-life,"[1]; human, plasma, po, 90 mg/d, t1/2, Day 1 of cycle 1, Cohort 2 (90 mg/d) (n = 11), oral QD, mean (SD)",15.4 h
same,half-life,"[1]; human, plasma, po, 90 mg/d, t1/2, Day 21 of cycle 1, Cohort 2 (90 mg/d) (n = 9), oral QD, mean (SD)",20.9 h
same,Cmax,"[1]; human, plasma, po, 120 mg/d, Day 1 of cycle 1, Cohort 3 (120 mg/d) (n = 4), oral QD, mean (SD)",1140 ng/mL
same,Tmax,"[1]; human, plasma, po, 120 mg/d, Tmax, Day 1 of cycle 1, Cohort 3 (120 mg/d) (n = 4), oral QD, median (minimum, maximum)",3.01 h
same,Tmax,"[1]; human, plasma, po, 120 mg/d, Tmax, Day 21 of cycle 1, Cohort 3 (120 mg/d) (n = 1), oral QD, median (minimum, maximum)",2.95 h
same,half-life,"[1]; human, plasma, po, 120 mg/d, t1/2, Day 1 of cycle 1, Cohort 3 (120 mg/d) (n = 4), oral QD, mean (SD)",17.9 h
same,AUC(0-t),"[1]; human, plasma, po, 120 mg/day",25600 ng·h/mL
same,MTD in US phase I study,[2]; once-daily 21/28-day schedule,120 mg
same,MTD in US phase I study,[2]; once-daily 28/28-day schedule,90 mg
same,Complete or partial response,[3]; 16 patients,No patients achieved complete or partial response
same,Antitumor activity,[3]; Japanese patients with solid tumors,modest antitumor activity
same,"Disease control rate, percentage of patients (95% CI)",[3]; Total (n = 16),43.8%
same,"Progressive disease, percentage of patients (95% CI)",[3]; Total (n = 16),31.3%
same,"Stable disease, percentage of patients (95% CI)",[3]; Total (n = 16),43.8%
same,PFS rate (95% CI),[3]; at 3 months,56.8%
same,PFS rate (95% CI),"[3]; at 6, 9, and 12 months",35.5%
same,Patients with a PFS event,"[3]; efficacy analysis set, 17 patients",Eight of the 17 patients
same,"Median (minimum, maximum) PFS",[3]; including censored patients,"15.29 (0.1, 202.1) weeks and 15.3 (0.1+, 202.1+) weeks"
same,Median (range) duration of stable disease,[3]; including censored patients,"55.4 (7.3‐202.1) weeks and 55.4 (7.3+, 202.1+) weeks"
same,PFS of one patient,[3]; one patient in the 60-mg cohort with SD as best response,202.1 weeks
